# TNAP act DEA – human TNAP activation, intermediate phosphate acceptor; P05186; purified TNAP, CDP-star luminescence, 100 mM DEA, 30 min; hits give high values; scale: 0 levamisole-inhibited, 1 vehicle-only enzyme; activation factor at 20 µM; 64,000 tested, under 10 active;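 active = activation factor of at least 2 at 20 µM, relative to controls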
# Target sequence (P05186 whole entry, looked up): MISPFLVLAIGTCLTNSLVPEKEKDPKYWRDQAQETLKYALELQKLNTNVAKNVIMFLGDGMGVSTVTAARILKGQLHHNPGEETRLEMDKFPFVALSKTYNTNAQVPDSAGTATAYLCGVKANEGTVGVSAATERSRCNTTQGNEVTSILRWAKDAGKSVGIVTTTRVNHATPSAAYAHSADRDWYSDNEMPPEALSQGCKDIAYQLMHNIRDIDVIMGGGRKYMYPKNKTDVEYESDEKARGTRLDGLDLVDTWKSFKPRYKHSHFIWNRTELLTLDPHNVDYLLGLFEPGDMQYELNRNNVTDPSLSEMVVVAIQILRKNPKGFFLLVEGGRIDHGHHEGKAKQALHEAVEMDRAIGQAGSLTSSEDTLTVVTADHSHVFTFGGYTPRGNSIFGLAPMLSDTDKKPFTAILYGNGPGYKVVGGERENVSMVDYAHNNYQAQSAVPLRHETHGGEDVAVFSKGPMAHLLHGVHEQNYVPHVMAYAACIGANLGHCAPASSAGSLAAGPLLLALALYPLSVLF
# AP complement – orthogonal test for alternative complement pathway inhibitors; Human serum alternative complement pathway, LPS-coated ELISA, C3 deposition; tested in compound mixtures; 0.08% of 62,000 active; AID 1235; inhibition, % at 5 µM;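 active = inhibition above 30% in each of the two pooled mixtures holding the compound, so the lower value exceeds 30%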;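 note: 0% = serum in Mg-EGTA without compound and 100% = EDTA serum blank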
#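 Test system: human serum complement alternative pathway, C3 deposition onto LPS / Medium: Mg2+-EGTA GVB++ buffer containing human serum at 1:15 dilution / Probe or stimulus: Plate-bound LPS / Times: 1 h at 37 °C / Signal: ELISA with HRP anti-human C3 antibody, TMB substrate, absorbance 450 nm / Measure: percent inhibition / Repeats: two pool placements per compound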
# DPM-DC inhibit – S. pneumoniae DPM-DC inhibition | purified DPM-DC, PK/LDH coupled NADH fluorescence | calls only at 10 µM | 0.49% of 65,000 active;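 active = the 320 compounds with the highest percent inhibition in the single-dose primary screen, excluding strongly autofluorescent ones, cut at about 32% in these data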;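 note: kinetic rate of NADH fluorescence loss reporting ADP formed by the decarboxylase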
# PMK inhibit – blocks S. pneumoniae phosphomevalonate kinase; purified PMK, PK/LDH-coupled NADH absorbance 340 nm; inhibition, % at 10 µM; 0.49% of 65,000 active; AID 539;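 active = top-ranked compounds by inhibition in the single 10 µM screen, taking a fixed number of the strongest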;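 note: 0% = full reaction with DMSO carrier and 100% = background rate without enzyme reaction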
# E coli RNAP – inhibitors of Escherichia coli RNA polymerase | P0A8V2 | E. coli RNA polymerase, fluorescence transcription assay | inhibition, %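 (tested at 10 µM)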 | 0.2% of 62,000 active | AID 559; in the data active = inhibition above about 20%;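 note: 0% = enzyme without compound and 100% = no enzyme blank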
# MK inhibit – S. pneumoniae mevalonate kinase inhibition | purified MK, PK/LDH-coupled NADH absorbance 340 nm | inhibition, % at 10 µM | 0.48% of 65,000 active;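 active = ranked among the strongest by inhibition in the single 10 µM screen, a fixed top-ranked set picked for dose follow-up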
# An asterisk follows results filed as active; i = inactive; · = no result shown; + = active, no number. Most compounds without a hit are left out; they make up all but 1.5% or so of the library.
SMILES,TNAP act DEA,AP complement,DPM-DC inhibit,PMK inhibit,E coli RNAP,MK inhibit
N#C/C(=C\c1ccc[nH]1)S(=O)(=O)c1ccccc1,0.8,13,i,1,0,12
Clc1c(-c2nnc3n2CCC3)sc2ccccc12,0.9,8,+,3,6,8
CCN1CCN(CCCNC(=O)c2cn(CCOC)c(=O)c3c2c2ccccc2n3C)CC1,0.9,-6,i,6,9,1
O=c1c2ccccc2sn1-c1cc(S(=O)(=O)N2CCOCC2)ccc1N1CCOCC1,0.8,1,+,17,8,95*
CCN(CC)CCCN(Cc1cc2cc3c(cc2[nH]c1=O)OCCO3)C(=O)Nc1ccccc1,0.9,9,+,10,5,9
CC(CNC(=O)C1CCCCC1)NC(=O)C1CCCCC1 (stereo not drawn),1,-4,i,10,9,8
CCCOc1ccc(C2C(=O)N(C3CCCCC3)CC(=O)N2CCCOCC)cc1OC (stereo not drawn),0.9,-6,i,26*,7,0
CC(=O)NC(CCS(C)(=O)=O)C(=O)Nc1c(C)cccc1C (stereo not drawn),0.9,7,i,1,-1,47*
COCCn1c(C)cc2c(c1=O)C(c1ccccc1F)C(C#N)=C(N)O2 (stereo not drawn),0.9,13,i,26*,2,2
CC(C)CC(=O)NCC(C)NC(=O)CC(C)C (stereo not drawn),0.9,-11,+,10,10,8
CCC(Sc1nccn1C)C(=O)Nc1cccc2ccccc12 (stereo not drawn),0.9,4,i,41*,7,1
CCCCOc1ccc(-c2nnc(-c3ccncc3)o2)cc1,0.9,2,i,15,9,10
CN1C(=O)c2ccc(C(=O)NC3CCCCC3)cc2C1=O,0.9,41*,i,2,6,5
Cc1cc(N2CCOCC2)n2nc(C)c(-c3ccccc3)c2n1,0.9,16,i,17,6,9
Cc1cc(N2CCN(C3CCCC3)CC2)n2nc(C)c(-c3ccccc3)c2n1,0.9,24,+,13,5,9
COC(=O)C1=C(C)N(c2ccc(Cl)c(Cl)c2)C(=O)C1,0.9,2,i,0,8,0
CN1CC(=O)NC1=NC(=O)c1ccc(Cl)c(S(=O)(=O)N2CCCCCC2)c1,1,12,i,28*,-1,0
O=C1C2CC=CCC2C(=O)N1c1ccc(Cc2ccncc2)cc1 (stereo not drawn),0.9,2,i,0,6,3
CCN(CC)CCNC(=O)CCn1c(=S)[nH]c2cc3c(cc2c1=O)OCO3,0.8,10,i,7,5,1
CCOC(=O)c1[nH]c2ccccc2c1NC(=O)CC(C)(C)C,1,6,i,3,4,4
COc1ccc(OC(C)C(=O)N2CC(C)OC(C)C2)cc1 (stereo not drawn),1,20,i,4,8,9
Cc1ccccc1NS(=O)(=O)c1cc(S(C)(=O)=O)ccc1Cl,0.9,-4,i,6,9,8
O=C(CN1CCOc2ccccc21)N1CCCC1,0.9,12,i,2,3,6
O=c1cc(O)c2c(=O)n3c4c(cccc4c2o1)CCC3,0.9,13,i,14,-4,8
CC(C)COC(=O)Cn1cnc2ccc(Br)cc2c1=O,1,7,i,12,·,8
SMILES,TNAP act DEA,AP complement,DPM-DC inhibit,PMK inhibit,E coli RNAP,MK inhibit
Cc1cc(/N=C/C=C2\N(C)c3ccccc3C2(C)C)n(CCC#N)n1,0.8,0,i,18,6,0
COc1ccc(-c2nn3c(-c4ccccn4)nnc3s2)cc1OC,0.9,·,+,5,5,7
CCn1c(SCc2c(F)cccc2Cl)nnc1-c1ccco1,0.8,8,i,0,3,0
CNC(=O)c1nnn(Cc2ccccc2)c1NC(=O)C(F)(F)F,0.9,10,i,13,-1,0
Nc1c(C(=O)NCCN2CCOCC2)c2nc3ccccc3nc2n1-c1ccccc1,0.9,-9,·,5,-22,10
O=S(=O)(Nc1ncnc2c1oc1ccccc12)c1ccc(Cl)s1,1,-32,i,15,7,0
CCn1c(SCC(=O)Nc2ccc3c(c2)OCO3)nnc1-c1ccccc1O,0.8,20,i,13,3,11
CC(=O)c1c(C)oc(C)c1CSCc1ccc(C(=O)O)o1,0.9,3,i,11,8,11
CC1CCCN(S(=O)(=O)c2ccc(S(=O)(=O)N3CCCN(Cc4ccccc4)C3)cc2)C1 (stereo not drawn),0.9,6,i,6,11,3
CCOC(=O)c1[nH]c2ccccc2c1NC(=O)c1ccc(Br)o1,·,·,i,0,·,54*
COc1cc(NC(=O)c2ncn[nH]2)cc(OC)c1OC,·,·,i,1,·,1
c1ccc(NC(=NCc2ccco2)c2ccccc2)cc1,0.9,9,i,27*,10,0
CCn1c(CC(C)C)n[nH]c1=S,0.9,13,i,3,2,44*
CS(=O)(=O)N(CC(=O)NCCC1=CCCCC1)c1ccc2c(c1)OCO2,0.9,9,i,10,-1,7
Clc1cccc(CSc2nnc(-c3cccnc3)n2Cc2ccco2)c1,0.9,37*,i,14,9,16
C=CCc1c(C)c(C#N)c2nc3ccccc3n2c1N1CCN(C)CC1,1.1,·,i,4,2,6
Nc1nc(SCC(=O)N2CCCc3ccccc32)n(-c2ccccc2)n1,1,1,i,1,7,1
CCC(Sc1nccn1C)C(=O)Nc1nnc(C)s1 (stereo not drawn),0.9,11,i,13,8,7
Cc1ccc(-c2cc(C(F)(F)F)n3ncc(C(=O)NCc4ccco4)c3n2)cc1,0.9,1,+,9,7,8
COc1cccc(C(=O)Nc2ccc(NC(=O)C(C)C)nc2)c1,0.9,19,+,2,2,11
O=C(CCN1CCCCC1)NCC1OCCc2ccccc21 (stereo not drawn),0.9,8,i,2,9,12
Nc1c(C(=O)NCCN2CCOCC2)c2nc3ccccc3nc2n1-c1ccc2c(c1)OCO2,0.9,5,+,8,8,14
CCOC(=O)c1c(C)n(OCc2ccccc2)c2ccc3c(no[n+]3[O-])c12,0.8,5,+,6,4,7
COc1ccccc1NC(=O)c1cc(Sc2nncn2C)nc2ccccc12,0.9,23,i,3,-1,0
Cc1cccc(C)c1N1CCN(S(=O)(=O)c2ccc(F)cc2)CC1,0.9,10,i,10,5,5

# Compound activity (PubChem)
